# Experimental data: ChEMBL document CHEMBL1127085, “Derivatives of 2-(dipropylamino)tetralin: effect of the C8-substituent on the interaction with 5-HT1A receptors” (J Med Chem, 1993)
# Where “and” joins values, the source holds several entries; their conditions need not be identical. Identical values can stand only once.
# Tests used:
# [1] = tested on: Rattus norvegicus; assay: Ability to produce 5-HT motor syndrome in normal rats at the dose of 3.2 micro mol/kg; format: functional
# [2] = molecular target: T1, 5-hydroxytryptamine receptor 1A (Rattus norvegicus, UniProt P19327); assay: Binding affinity of 5-hydroxytryptamine 1A receptor using [3H]-8-OH-DPAT as radioligand.
# T1 sequence (P19327 whole entry): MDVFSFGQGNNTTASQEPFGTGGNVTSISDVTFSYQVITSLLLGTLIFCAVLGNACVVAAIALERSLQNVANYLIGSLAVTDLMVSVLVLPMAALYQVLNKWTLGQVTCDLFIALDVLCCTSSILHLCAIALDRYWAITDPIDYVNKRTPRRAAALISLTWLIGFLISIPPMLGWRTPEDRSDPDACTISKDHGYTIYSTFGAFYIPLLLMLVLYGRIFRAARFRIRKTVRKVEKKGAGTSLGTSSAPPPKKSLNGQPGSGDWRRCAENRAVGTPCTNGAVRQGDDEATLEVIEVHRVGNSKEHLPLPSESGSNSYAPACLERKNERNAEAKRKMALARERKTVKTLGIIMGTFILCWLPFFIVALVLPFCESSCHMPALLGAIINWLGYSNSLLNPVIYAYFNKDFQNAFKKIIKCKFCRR
# Method in brief: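 Membranes from cortex and hippocampus of male Sprague-Dawley rats, pooled from at least six rats, preincubated with 10 µM pargyline. Assay used 2 nM [3H]-8-OH-DPAT, test compound at 1-300 nM and 5 mg/mL tissue in 50 mM Tris-HCl with 4.0 mM CaCl2 and 5.7 mM ascorbate, pH 7.5. Incubated 10 min at 37 °C, filtered on GF/B, scintillation counted.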
# [3] = molecular target: T2, 5-hydroxytryptamine receptor 1A (Rattus norvegicus) (UniProt P19327); assay: Effect of 5-HT accumulation in rat hippocampus at the dose of 32 umol/kg (p<0.01); format: functional, tissue-based
# T2 sequence (whole entry): T1 sequence (P19327 whole entry)
# Method in brief: (§1)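 Test compound given sc in 0.9% NaCl. NSD 1015 (287 µmol/kg sc) given 30 min later to inhibit aromatic L-amino acid decarboxylase; rats decapitated after a further 30 min. Hippocampus and striatum stored at -40 °C for up to 1 week. Perchloric acid homogenates with α-methyl-5-hydroxytryptophan internal standard; 5-HTP and DOPA measured by HPLC-EC. Percent of control, means ± SEM; ANOVA with Tukey test.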
# [4] = molecular target: T2, 5-hydroxytryptamine receptor 1A (Rattus norvegicus); assay: 5-HT (serotonin) turnover in rat hippocampus (p<0.05); format: functional, tissue-based
# Method in brief: (§2)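 Rats dosed sc (screening dose typically 32 µmol/kg, in 0.9% NaCl, 2 mL/kg); decapitated 5-10 min after the 30-min rating, […]. Hippocampus dissected and frozen. 5-HIAA/5-HT ratio measured by HPLC with electrochemical detection (+0.85 V) after perchloric acid homogenisation. Reported as percent of saline control, mean ± SEM, n = 4-6 per group; ANOVA with Tukey test.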
# [5] = molecular target: T2, 5-hydroxytryptamine receptor 1A (Rattus norvegicus); assay: Induction of clear-cut 5-HT motor syndrome in normal rats at the dose of 32 micro mol/kg; format: functional
# [6] = molecular target: T2, 5-hydroxytryptamine receptor 1A (Rattus norvegicus); assay: Induction of clear-cut 5-HT motor syndrome in reserpine (5 mg/kg, sc) pretreated rats at the dose of 32 micro mol/kg; format: functional, organism-based
# [7] = molecular target: T3, Dopamine receptor (Rattus norvegicus) (UniProt P25115+P19020+P30729+P18901+P61169); assay: Effect of accumulation of DOPA in rat striatum at the dose of 32 umol/kg; format: functional, tissue-based; method in brief: as §1
# [8] = molecular target: T2, 5-hydroxytryptamine receptor 1A (Rattus norvegicus); assay: Number of rats displaying the 5-HT syndrome or leaving the cage out of the number of rats tested; format: functional
# [9] = molecular target: T3, Dopamine receptor (Rattus norvegicus); assay: Dopamine (DA) turnover in rat corpus striatum; format: functional, tissue-based
# Method in brief: (§3)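 Rats given compound sc in 0.9% NaCl (screening dose typically 32 µmol/kg); decapitated about 30 min after dosing. Hippocampus and corpus striatum dissected and frozen. Perchloric acid homogenates analysed by HPLC with electrochemical detection. Turnover taken as 5-HIAA/5-HT or DOPAC/DA, expressed as percent of saline control. Means ± SEM; n = 5-7 controls, 4-6 treated. ANOVA with Tukey test.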
# [10] = species on record: Rattus norvegicus; assay: Ability to inhibit cage leaving response; format: functional
# Method in brief: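 Normal rats given compound sc in saline, housed two per cage. Cage grid covers removed 12 min after injection; rats leaving the cage during the following 12 min were counted and reported as number leaving out of number tested.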
# [11] = tested on: Rattus norvegicus; assay: Antagonistic effect on body temperature of rat induced by (R)-1 at the dose of 32 and 1 umol/kg of compound (R)-1; format: functional
# Method in brief: (§4)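 Compound (32 µmol/kg sc) or saline injected 10 min before (R)-8-OH-DPAT (1.0 µmol/kg sc). Colonic temperature taken before injection and 30 min later; result is the change from the preinjection value. One-way ANOVA with Tukey HSD test.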
# [12] = molecular target: T2, 5-hydroxytryptamine receptor 1A (Rattus norvegicus); assay: 5-HT (serotonin) turnover in rat hippocampus; format: functional, tissue-based; method in brief: as §3
# [13] = tested on: Rattus norvegicus; assay: Change in body temperature of rats upon administration after 30 minutes; format: functional
# Method in brief: (§5)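 Colonic temperature taken with an electrical thermometer probe 3.5 cm deep, before and 30 min after sc injection in saline. Change reported in °C as mean ± SEM; animal numbers as in the cage-leaving test. ANOVA with Tukey test.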
# [14] = tested on: Rattus norvegicus; assay: Induction of clear-cut 5-HT motor syndrome in normal rats at the dose of 32 umol/kg; format: functional
# [15] = molecular target: T2, 5-hydroxytryptamine receptor 1A (Rattus norvegicus); assay: Antagonistic effect on 5-HT syndrome or behavior of rat induced by (R)-1 at the dose of 32 and 1.0 umol/kg of compound (R)-1; format: functional
# Method in brief: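 Compound (32 µmol/kg sc) or saline injected 10 min before (R)-8-OH-DPAT (1.0 µmol/kg sc). Flat body posture, forepaw treading and hindlimb abduction scored during 30 min of observation. Results as number of rats showing the behaviour out of number tested; Fisher's exact probability test.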
# [16] = species on record: Rattus norvegicus; assay: Dopamine (DA) turnover in rat corpus striatum (p<0.01); format: functional; method in brief: as §3
# [17] = species on record: Rattus norvegicus; assay: 5-HT (serotonin) turnover in rat hippocampus (0.05); format: functional; method in brief: as §3
# [18] = tested on: Rattus norvegicus; assay: Change in body temperature of rats upon administration after 30 minutes (p<0.01); format: functional; method in brief: as §5
# [19] = tested on: Rattus norvegicus; assay: Ability produce 5-HT motor syndrome in reserpine (5 mg/kg, sc) pretreated rats at the dose of 3.2 micro mol/kg; format: functional
# [20] = species on record: Rattus norvegicus; assay: 5-HT (serotonin) turnover in rat hippocampus (p<.005); format: functional; method in brief: as §3
# [21] = tested on: Rattus norvegicus; assay: Induction of clear-cut 5-HT motor syndrome in normal rats at the dose of 32 uM/Kg; format: functional
# [22] = tested on: Rattus norvegicus; assay: Effect of 5-HT accumulation in rat hippocampus at the dose of 32 umol/kg; format: functional; method in brief: as §1
# [23] = tested on: Rattus norvegicus; assay: Antagonistic effect on body temperature of rat induced by (R)-1 at the dose of 32 and 1.0 umol/kg of compound (R)-1; format: functional; method in brief: as §4
# [24] = tested on: Rattus norvegicus; assay: Effect of 5-HT accumulation in rat hippocampus at the dose of 1.0 umol/kg (p<0.01); format: functional; method in brief: as §1
# [25] = tested on: Rattus norvegicus; assay: Effect of DOPA accumulation in rat striatum at the dose of 1.0 umol/kg (p<0.01); format: functional; method in brief: as §1
# [26] = tested on: Rattus norvegicus; assay: Effect of 5-HT accumulation in rat hippocampus at the dose of 0.32 umol/kg (p<0.01); format: functional; method in brief: as §1
# [27] = tested on: Rattus norvegicus; assay: Effect of accumulation of DOPA in rat striatum at the dose of 1.0 umol/kg; format: functional; method in brief: as §1
# [28] = molecular target: T2, 5-hydroxytryptamine receptor 1A (Rattus norvegicus); assay: 5-HT (serotonin) turnover in rat hippocampus (p<0.01); format: functional, tissue-based; method in brief: as §2
# [29] = tested on: Rattus norvegicus; assay: Induction of clear-cut 5-HT motor syndrome in normal rats at the dose of 1.0 micro mol/kg
# [30] = tested on: Rattus norvegicus; assay: Induction of clear-cut 5-HT motor syndrome in reserpine (5 mg/kg, sc) pretreated rats at the dose of 1.0 micro mol/kg; format: functional
# [31] = tested on: Rattus norvegicus; assay: Effect of DOPA accumulation in rat striatum at the dose of 0.32 umol/kg (p<0.01); format: functional; method in brief: as §1
# [32] = tested on: Rattus norvegicus; assay: Effect of accumulation of DOPA in rat striatum at the dose of 0.32 umol/kg; format: functional
# Method in brief: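 Compound given sc in saline, then NSD 1015 (287 µmol/kg sc) to block aromatic L-amino acid decarboxylase 30 min later. Rats decapitated after another 30 min. Striatum stored at -40 °C for up to 1 week. DOPA quantified by HPLC-EC with α-methyl-5-hydroxytryptophan as internal standard. Reported as percent of control, mean ± SEM (n = 5-6 treated, 15 control); ANOVA with Tukey test.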
smiles,measurement,setting,value
CCCN(CCC)[C@@H]1CCc2cccc(CO)c2C1,Effect,[1],4
same,Ki,[2],23 nM
same,Accumulation,[3],47
same,Turnover,[4],74 and 85
same,Behavioral effect,[5],4
same,Behavioral effect,[6],4
same,Accumulation,[7],125
same,No. of rats,[8],0
same,Turnover,[9],93 and 88
same,Cage leaving,[10],4
CCCN(CCC)[C@@H]1CCc2cccc(OS(=O)(=O)C(F)(F)F)c2C1,Temperature,[11],-4.18
same,Turnover,[12],106
same,Temperature,[13],0.5
same,Behavioral effect,[14],0
same,Effect,[15],4
same,No. of rats,[8],4
same,Turnover,[9],93
CCCN(CCC)C1CCc2ccccc2C1 (racemic),Ki,[2],37 nM
same,Turnover,[16],46
same,Behavioral effect,[14],4
same,Turnover,[17],60
same,Temperature,[18],-2
same,Behavioral effect,[6],4
same,No. of rats,[8],4
CCCN(CCC)C1CCc2cccc(CO)c2C1 (racemic),Behavioral effect,[19],3
same,Ki,[2],25 nM
CCCN(CCC)[C@@H]1CCc2cccc(C)c2C1,Turnover,[20],69
same,Temperature,[18],-2.1
same,Accumulation,[3],54
same,Behavioral effect,[5],4
same,Behavioral effect,[6],0
same,Accumulation,[7],86
same,No. of rats,[8],0
same,Turnover,[9],88
CCCN(CCC)[C@H]1CCc2cccc(C(=O)c3ccccc3)c2C1,Ki,[2],16 nM
same,Turnover,[12],112
same,Behavioral effect,[21],0
same,Temperature,[13],0.13
same,Accumulation,[22],95
same,Effect,[15],4
same,Accumulation,[7],83
same,No. of rats,[8],2
same,Turnover,[9],88
same,Temperature,[23],-3.03
CCCN(CCC)[C@@H]1CCc2cccc(O)c2C1,Accumulation,[24],45
same,Accumulation,[25],98
same,Accumulation,[26],44
same,Accumulation,[27],98
same,Turnover,[28],66
same,Behavioral effect,[29],42
same,Temperature,[18],-2.6
same,Behavioral effect,[30],15
same,Accumulation,[31],106
same,No. of rats,[8],42
same,Accumulation,[32],106
same,Turnover,[9],96
